Reference: ChEMBL document CHEMBL1139377, “Induced association of mu opioid (MOP) and type 2 cholecystokinin (CCK2) receptors by novel bivalent ligands” (J Med Chem, 2009)

Columns and labels:
Mu-type opioid receptor [1] = target: T1, Mu-type opioid receptor (Homo sapiens, UniProt P35372); test: Binding affinity to mu opioid receptor expressed in CHO cells assessed per mg of protein; assay type: cell-based
Outline: (§1)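 Membranes came from CHO cells stably expressing MOP receptor alone or with CCK2 receptor. They were incubated with [3H]DAMGO (0.4 nM) plus increasing unlabeled ligand for 2 h at room temperature in KRH, pH 7.4, with 0.2% BSA and soybean trypsin inhibitor. Nonspecific binding was set with 1 μM DAMGO. Samples were filtered on PEI-soaked GF/C and scintillation counted; Ki and Bmax (pmol/mg protein) came from LIGAND analysis. Mean±S.E.M., 3-5 experiments.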

[2] = target: T2, Gastrin/cholecystokinin type B receptor (Homo sapiens, UniProt P32239); test: Activity at CCK2R-MOPR coexpressed in CHO cells co-transfected with delta-6-Galphaqi4-myr assessed as intracellular calcium release by FLIPR; assay type: functional, cell-based
T2 sequence (P32239 whole entry): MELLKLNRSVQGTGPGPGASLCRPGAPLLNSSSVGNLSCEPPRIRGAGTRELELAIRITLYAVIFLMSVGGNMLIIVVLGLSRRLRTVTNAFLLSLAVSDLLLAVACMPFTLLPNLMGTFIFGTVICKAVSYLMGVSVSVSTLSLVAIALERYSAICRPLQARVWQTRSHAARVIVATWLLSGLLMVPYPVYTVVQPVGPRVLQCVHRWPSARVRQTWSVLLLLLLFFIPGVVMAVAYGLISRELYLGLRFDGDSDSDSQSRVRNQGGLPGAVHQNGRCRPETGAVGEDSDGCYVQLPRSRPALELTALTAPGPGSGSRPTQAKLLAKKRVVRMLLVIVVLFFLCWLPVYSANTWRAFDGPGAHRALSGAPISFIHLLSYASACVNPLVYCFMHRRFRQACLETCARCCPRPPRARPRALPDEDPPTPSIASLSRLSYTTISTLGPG
Outline: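 CHO cells stably expressing CCK2R were grown to 90% confluence, then transiently co-transfected by lipofectamine with MOPR and chimeric Gqi4-myr constructs. After 24 h they were seeded into 96-well plates and used the next day. Ca2+ mobilization was read with a FLIPR calcium kit on a FlexStation3, giving EC50 (nM); number of runs in parentheses.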

[3] = target: T3, Gastrin/cholecystokinin type B receptor (Homo sapiens) (UniProt P32239); test: Binding affinity to CCK2R-MOPR coexpressed in CHO cells assessed per mg of protein by [125I] CCK-26-33 displacement assay; assay type: cell-based
T3 sequence (whole entry): T2 sequence (P32239 whole entry)
Outline: (§2)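 Membranes came from CHO-K1 cells stably expressing CCK2 receptor alone or with MOP receptor. They were incubated with 125I-D-Tyr-Gly-[(Nle28,31)CCK-26-33] (1-5 pM) plus increasing unlabeled ligand for 90 min at room temperature in KRH, pH 7.4, with 0.2% BSA and soybean trypsin inhibitor. Nonspecific binding was set with 1 μM CCK. Bound ligand was filtered and gamma counted; Ki and Bmax (pmol/mg protein) were taken from LIGAND analysis. Mean±S.E.M., 3-5 experiments.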

[4] = target: T3, Gastrin/cholecystokinin type B receptor (Homo sapiens); test: Binding affinity to CCK2 receptor expressed in CHO cells assessed per mg of protein; assay type: cell-based; outline: as §2
Mus musculus [5] = test: Antinociceptive activity in icv dosed ICR mouse after 24 hrs by tail flick assay; assay type: functional
Outline: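 24 h tolerance in male ICR mice: the day-1 ED80 i.c.v. dose (5 μL, under 1% DMSO) was given again 24 h later to the same mouse, after confirming antinociception had returned to baseline. Radiant-heat tail flick was read at peak time (10-20 min) and expressed as %MPE.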

Mus musculus [6] = test: Antinociceptive activity in icv dosed ICR mouse by tail flick assay; assay type: functional
Outline: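 Male ICR mice (17-25 g) received i.c.v. injections (5 μL, under 1% DMSO) while conscious. Radiant-heat tail flick was measured at peak time from a 10-60 min time course, expressed as %MPE. At least three groups of 8-10 mice per dose-response, each mouse used once. ED50 (pmol/mouse) with 95% CI came from nonlinear regression.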

[7] = target: T2, Gastrin/cholecystokinin type B receptor; test: Displacement of [125I]CCK-26-33 from CCK2R-MOPR coexpressed in CHO cells; assay type: cell-based
Outline: (§3)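 CHO-K1 cell lines stably expressing CCK2 receptor alone or with MOP receptor; receptor-enriched membranes from density gradient centrifugation. (1-5 pM) and increasing concentrations of unlabeled ligand, 90 min, room temperature, KRH pH 7.4 with 0.2% BSA and soybean trypsin inhibitor. Filtration, gamma counting; nonsaturable binding with 1 μM CCK. Ki from LIGAND analysis; 3-5 independent experiments.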

[8] = target: T2, Gastrin/cholecystokinin type B receptor; test: Displacement of [125I]CCK-26-33 from CCK2 receptor expressed in CHO cells; assay type: cell-based; outline: as §3
Mu-type opioid receptor [9] = target: T1, Mu-type opioid receptor; test: Displacement of [3H]DAMGO from mu opioid receptor expressed in CHO cells; assay type: cell-based; outline: as §1

T1 sequence (P35372 whole entry): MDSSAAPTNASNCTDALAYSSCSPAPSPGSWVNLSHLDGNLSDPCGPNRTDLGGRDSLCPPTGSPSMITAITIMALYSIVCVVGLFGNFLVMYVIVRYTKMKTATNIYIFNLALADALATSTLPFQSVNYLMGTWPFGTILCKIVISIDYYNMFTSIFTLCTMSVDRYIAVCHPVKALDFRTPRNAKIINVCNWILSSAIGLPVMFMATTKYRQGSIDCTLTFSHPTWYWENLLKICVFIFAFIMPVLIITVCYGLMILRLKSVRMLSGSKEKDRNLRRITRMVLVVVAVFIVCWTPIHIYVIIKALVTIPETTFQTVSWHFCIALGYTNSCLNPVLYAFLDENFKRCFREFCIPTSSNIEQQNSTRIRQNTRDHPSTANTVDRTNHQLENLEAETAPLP

SMILES	Bmax (Mu-type opioid receptor [1]) [pmol]	EC50 [2] [µM]	Bmax [3] [pmol]	Bmax [4] [pmol]	ED50 (Mus musculus [5]) [pmol]	ED50 (Mus musculus [6]) [pmol]	Ki [7] [µM]	Ki [8] [µM]	Ki (Mu-type opioid receptor [9]; read-out: Ki) [µM]	Ki (Mu-type opioid receptor [9]; cho)
C[C@@H](NC(=O)[C@@H](N)Cc1ccc(O)cc1)C(=O)NCC(=O)N(C)[C@@H](Cc1ccccc1)C(=O)NCCO [DAMGO]	9.2	0.00266								
Cc1cccc(NC(=O)N[C@@H]2N=C(c3ccccc3)c3ccccc3N(C)C2=O)c1			9.1	14.4						
CN1C(=O)[C@H](NC(=O)Nc2cccc(OCCNC(=O)COCC(=O)NCCNC(=O)COCC(=O)N[C@H]3CC[C@@]4(O)[C@H]5Cc6cc(O)cc7c6[C@@]4(CCN5C)[C@H]3O7)c2)N=C(c2ccccc2)c2ccccc21	7.7	0.119	12.4	10.3	71.29	390	0.033	0.071	0.0057	
CN1C(=O)[C@H](NC(=O)Nc2cccc(OCCNC(=O)COCC(=O)NNC(=O)COCC(=O)N[C@H]3CC[C@@]4(O)[C@H]5Cc6cc(O)cc7c6[C@@]4(CCN5C)[C@H]3O7)c2)N=C(c2ccccc2)c2ccccc21	9.8		9.5	16	84.45	47.41	0.057	0.356	0.0083	
CN1C(=O)[C@H](NC(=O)Nc2cccc(OCCNC(=O)COCC(=O)NCCCCCCNC(=O)COCC(=O)N[C@H]3CC[C@@]4(O)[C@H]5Cc6cc(O)cc7c6[C@@]4(CCN5C)[C@H]3O7)c2)N=C(c2ccccc2)c2ccccc21	7.4		10.9	18.5	64.33	2020	0.077	0.26	0.0294	
CNC(=O)COCC(=O)NCCCCNC(=O)COCC(=O)N[C@H]1CC[C@@]2(O)[C@H]3Cc4cc(O)cc5c4[C@@]2(CCN3C)[C@H]1O5	9.3	0.572			40.74	51.93				29.8
CN1C(=O)[C@H](NC(=O)Nc2cccc(OCCNC(=O)COCC(=O)N[C@H]3CC[C@@]4(O)[C@H]5Cc6cc(O)cc7c6[C@@]4(CCN5C)[C@H]3O7)c2)N=C(c2ccccc2)c2ccccc21	12.4		9.3	14	57.31	3036	0.21	0.223	0.0241	
CNC(=O)COCC(=O)NCCCCCCNC(=O)COCC(=O)NCCOc1cccc(NC(=O)N[C@@H]2N=C(c3ccccc3)c3ccccc3N(C)C2=O)c1		< 10	9.5	16						
